Screening results from PubChem BioAssay.
DDE Tn6 FP inh = DD(E)-Tn6 binding inhibition, primary FP screen. Fibrin DD(E) TRITC-Tn6 fluorescence polarization displacement. inhibition, % at 8.3 µM. 370,000 compounds, 0.21% hits;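 active means inhibition above a per-campaign cutoff: mean of compounds within control limits plus 3 SD, cut at about 15% in these data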
Tn7 DDE FP = DD(E)-Tn7 binding inhibition, primary FP screen | P02675 | FP displacement of FITC-Tn7 peptide from fibrin DD(E); 0% = median of compound wells per plate | inhibition, % at 8.3 µM | 370,000 compounds, 0.13% hits | AID 720508;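 active means inhibition above the mean of compounds falling within the control limits plus 3 SD of them, cut at about 14% in these data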
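Assay system: Human clot-derived fibrin DD(E) complex | Buffer or medium: Tris/NaCl/CaCl2 buffer, pH 7.8 | Repeats: One replicate per compound | Benchmarks: Aha-Tn7 high control | Measure: % inhibition scaled between sample-field median and high-control FP | Schedule: 10 min plus 3 h, room temperature | Signal: Fluorescence polarization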
aDG glyco act = increases alpha dystroglycan glycosylation. Pro5-aDG cells, alpha-DG glycosylation AlphaScreen (IIH6); 0% Pro5, 100% B10-LARGE cell signal. 360,000 compounds, 0.22% hits. activation, % at 10 µM;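 active means activation of at least 8% versus controls, or a plate z-score of at least 8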;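 further: Pro5 are CHO cells carrying HIG-tagged alpha-DG that lacks glycosylation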
CendR NRP1 mod = alters CendR peptide binding to human NRP-1; inhibition, % at 25 µM; AID 602438; FAM-RPARPAR peptide binding to NRP-1, fluorescence polarization; 360,000 compounds, 0.85% hits; O14786;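 active means inhibition or corrected inhibition above about 18%, plus a signal ratio from 0.5 to 1.5, limit read from the data, passing the limit was not always enough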
Target sequence (O14786 whole entry, looked up): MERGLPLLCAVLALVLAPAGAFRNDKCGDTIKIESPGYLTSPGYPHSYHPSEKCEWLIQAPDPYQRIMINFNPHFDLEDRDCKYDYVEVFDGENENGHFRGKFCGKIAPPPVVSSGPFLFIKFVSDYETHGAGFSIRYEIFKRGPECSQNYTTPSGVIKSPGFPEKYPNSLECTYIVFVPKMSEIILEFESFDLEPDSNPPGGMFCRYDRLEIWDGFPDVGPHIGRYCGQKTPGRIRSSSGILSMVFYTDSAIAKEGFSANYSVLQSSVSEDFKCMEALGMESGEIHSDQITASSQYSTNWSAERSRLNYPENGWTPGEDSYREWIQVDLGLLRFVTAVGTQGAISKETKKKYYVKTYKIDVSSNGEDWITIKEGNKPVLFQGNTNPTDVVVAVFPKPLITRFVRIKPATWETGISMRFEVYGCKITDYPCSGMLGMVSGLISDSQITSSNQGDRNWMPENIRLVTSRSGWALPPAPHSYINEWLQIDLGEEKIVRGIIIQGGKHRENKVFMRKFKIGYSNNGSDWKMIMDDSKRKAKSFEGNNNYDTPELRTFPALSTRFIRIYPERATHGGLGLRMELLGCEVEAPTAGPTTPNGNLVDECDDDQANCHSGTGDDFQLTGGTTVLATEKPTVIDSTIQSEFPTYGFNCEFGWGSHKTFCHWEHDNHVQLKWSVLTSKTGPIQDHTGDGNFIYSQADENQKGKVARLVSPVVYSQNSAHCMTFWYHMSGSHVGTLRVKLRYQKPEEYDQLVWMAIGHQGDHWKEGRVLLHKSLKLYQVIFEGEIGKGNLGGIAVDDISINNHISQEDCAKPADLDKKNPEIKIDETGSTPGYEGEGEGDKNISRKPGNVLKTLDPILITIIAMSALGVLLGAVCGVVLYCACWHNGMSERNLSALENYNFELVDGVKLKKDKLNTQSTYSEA
aDG conf = alpha-DG glycosylation activation, confirmation; shares compounds with aDG glyco act; activation, % at 10 µM (by protocol); 600 compounds, 17% hits; Pro5-aDG cells, IIH6 AlphaLISA; scaled to LARGE-overexpressing B10 cells as 100%; AID 651671;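 active means activation of at least 7% in one or more replicates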;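 further: cells exposed to compound for two days before detection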
DDE Tn7 confirm = DD(E)-Tn7 binding inhibition, FP confirmation; shares compounds with Tn7 DDE FP; FP displacement of TRITC-Tn7 peptide from DD(E); 0% set at plate's compound-well median; inhibition, % at 8.3 µM; 460 compounds, 5% hits;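 active means inhibition above the campaign cutoff, the mean of compounds within control limits plus 3 SD, cut at about 14% in these data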;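 further: displacers lower polarization since freed probe rises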
DDE Tn7 FP ctr = counter-screen for inhibitors of Tn7 peptide binding to fibrin DD(E). shares compounds with Tn7 DDE FP. TRITC-Tn7 probe displacement, fluorescence polarization. inhibition, % at 8.3 µM. 460 compounds, 3% hits. AID 720633;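 active means inhibition above the cutoff, the mean of compounds lying between the control bounds plus 3 SD of those compounds, cut at about 17% in these data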
Numbers stand for hits; i = inactive; nt = no result shown. The list is not random: actives were taken first. Their share in the collection is about 1.3%.

SMILES	DDE Tn6 FP inh	Tn7 DDE FP	aDG glyco act	CendR NRP1 mod	DDE Tn7 confirm	DDE Tn7 FP ctr	others
CC(C)Cn1c(N)c(C(=O)COC(=O)c2ccc(Br)cc2)c(=O)n(C)c1=O	i	i	3.4	i	nt	nt	aDG conf=1.2
O=C(CSc1nncn1-c1ccccc1)NC1CCCc2ccccc21 (configuration not stated)	i	i	i	i	nt	nt
CC(=O)N1CCCc2cc(S(=O)(=O)N3CCN(C4CCCCC4)CC3)ccc21	i	i	i	i	nt	nt
O=C(c1cccc(NC2=NC3CS(=O)(=O)CC3S2)c1)N1CCN(c2cccc(Cl)c2)CC1 (configuration not stated)	i	17	i	i	i	i
O=C(Nc1cccnc1)c1ccc([N+](=O)[O-])cc1Cl	i	16	i	i	i	i
N#C/C(=C\c1ccc(OC(=O)c2ccc(Br)s2)cc1)c1nc2ccccc2[nH]1	i	i	i	i	nt	nt
CN1CC=C(c2ccc(C(F)(F)F)cc2)N(c2ccc(Br)cc2)C1=O	i	i	nt	nt	nt	nt
COC(=O)C1=C(C)N(C)C(=NCc2ccccc2)NC1c1ccc(F)cc1 (configuration not stated)	i	i	nt	nt	nt	nt
CCCS(=O)(=O)N1CCCC(C(=O)NC2CCCC(C)C2C)C1 (configuration not stated)	i	i	i	i	nt	nt
CCC1CCCCN1C(=O)CN1C(=O)c2ccccc2S1(=O)=O (configuration not stated)	i	i	3.3	i	nt	nt	aDG conf=i
CCNS(=O)(=O)c1ccc(CCC(=O)Nc2ccc3c(c2)OCCO3)cc1	i	15	i	i	i	i
NC(=O)c1ccsc1NC(=O)c1ccc([N+](=O)[O-])o1	i	i	i	i	nt	nt
CC1(c2ccc(Cl)cc2)NC(=O)N(CC(=O)N2CCc3ccccc3C2)C1=O (configuration not stated)	i	15	i	i	i	i
COc1ccccc1NC(=O)CN1C(=O)C(C)Oc2ccccc21 (configuration not stated)	i	i	i	i	nt	nt
C=CCNC(=S)NNC(=O)CCC(O)CCCCC (configuration not stated)	i	i	8.4	i	nt	nt	aDG conf=i
Cn1cnnc1SCC(=O)Nc1cccc(S(=O)(=O)N2CCCCCC2)c1	i	i	i	i	nt	nt
CN(C)/C=C1\C=C2C(=O)c3ccccc3N2C1=O	i	30	i	i	53	24
O=C(CSc1nnc(CNC(=O)c2ccco2)o1)Nc1cccc(C(F)(F)F)c1	i	i	i	i	nt	nt
Cc1ccc(-c2c(C(=O)NCC(C)C)oc(=O)c3ccccc23)cc1	i	i	nt	nt	nt	nt
C#CCN1CC(COc2ccccc2)Oc2cccc(Oc3ccc(OC)cc3)c2S1(=O)=O (configuration not stated)	i	14	nt	nt	i	i
Cc1cccc(C)c1OCc1cc(C(=O)N2CCN(C3CCCC3)CC2)no1	i	i	i	i	nt	nt
COC(=O)[C@]12CCCCC=C1N(Cc1cccc3ccccc13)C(=O)[C@H](CC(=O)NCCC(C)C)C2	i	i	5.6	i	nt	nt	aDG conf=i
CC(=O)Nc1ccc(C2NC(=O)CCC2[N+](=O)[O-])cc1 (configuration not stated)	i	i	i	i	nt	nt
FC(F)(F)c1nc(-c2ccncc2)ncc1-c1nnnn1-c1ccccc1	i	i	i	i	nt	nt
O=C(CN1C(=O)c2ccccc2S1(=O)=O)NCCSCc1ccccc1Cl	i	i	i	i	nt	nt
SMILES	DDE Tn6 FP inh	Tn7 DDE FP	aDG glyco act	CendR NRP1 mod	DDE Tn7 confirm	DDE Tn7 FP ctr	others
O=C(N/N=C/c1cccc2ccccc12)c1cc2ccccc2o1	i	i	i	i	nt	nt
COC(=O)[C@@]1(C)[C@H]2C(=O)N(Cc3ccccc3)C(=O)[C@H]2[C@H]2CN=C(SCc3ccc(C#N)cc3)N21	i	i	5.6	i	nt	nt	aDG conf=i
CC1=C(C(=O)N(C(C)C)C(C)C)CC(CC(=O)NC2CCCC2)C(=O)N1Cc1ccc(C(C)(C)C)cc1 (configuration not stated)	i	i	i	i	nt	nt
O=C(Nc1cccnc1)c1ccc(CSc2ccccc2)cc1	i	i	i	i	nt	nt
Nc1ccc(F)c(CN2CCN(c3ncc(Cc4ccccc4)cn3)CC2)c1	i	i	nt	nt	nt	nt
CCCCCC[C@@H](CC)CN(C(=O)Oc1ccccc1)c1ccccc1	i	15.0	nt	nt	i	i
N#CC1=C2C=Cc3ccccc3N2CCCC1=O	i	16	i	i	i	i
CC(C)CCOc1ccc(C(=O)NCC(c2cccs2)N2CCOCC2)cc1 (configuration not stated)	i	15	i	i	i	i
O=C(N/N=C/c1ccc([N+](=O)[O-])o1)c1ccccc1-n1cccc1	i	i	3.3	i	nt	nt	aDG conf=i
O=C(OCCN1C(=O)c2cccc3c(N4CCOCC4)ccc(c23)C1=O)c1ccccc1Cl	i	33	i	i	i	i
CC(C)Oc1ccc(S(=O)(=O)N2CCOCC2)cc1NC(=O)CSC(=S)N1CCCC1	i	i	i	i	nt	nt
Cc1ccc(OCCCCn2ccnc2C)c(C)c1	i	i	3.0	i	nt	nt	aDG conf=i
C[C@@H]1NS(=O)(=O)c2ccc(F)cc2O[C@@H]1c1ccccc1	i	i	nt	nt	nt	nt
CC(C)c1cc(-c2cc(-c3ccc(Cl)cc3)on2)nc(NC2CCCC2)n1	i	i	5.7	i	nt	nt	aDG conf=i
O=C(OCn1nnc2ccccc2c1=O)c1ccc(O)cc1	i	i	i	i	nt	nt
COc1ccc(C2C(C(=O)c3cccs3)=C(O)C(=O)N2c2cccc(C)n2)cc1 (configuration not stated)	i	i	i	i	nt	nt
C=CCN1C(=O)C(Cc2ccccc2)S/C1=N/N=C/c1cccs1 (configuration not stated)	i	13.9	i	i	i	i
Nc1nc(-c2ccccn2)nc(N)c1Cc1c(F)cccc1Cl	i	i	8.0	i	nt	nt	aDG conf=i
COc1ccc(C(=O)OCC(=O)Nc2nc3c(F)c(F)c(F)cc3s2)cc1OC	i	i	i	i	nt	nt
CCc1ccccc1NC(=O)C1C(c2ccccc2)C1(Cl)Cl (configuration not stated)	i	i	i	i	nt	nt
NC(=O)c1ccccc1OCc1nnc(-c2ccccc2Br)o1	i	i	i	i	nt	nt
Cc1cccc(C)c1OCc1cc(C(=O)N2CCC(c3ccncc3)CC2)no1	i	i	6.2	i	nt	nt	aDG conf=i
CCN(CC)S(=O)(=O)c1cccc(-c2nnc(SCc3ncc(-c4ccccc4)o3)n2C)c1	i	15	i	i	i	i
COc1ccc(C=Cc2ccc3ccccc3n2)c(OC)c1	i	27	i	i	i	i
O=C(CSc1nnc(NC(=O)c2ccco2)s1)Nc1ccccc1Br	i	i	2.2	i	nt	nt	aDG conf=i
